Laboratory results published in ChEMBL document CHEMBL4477254, “Synthesis and biological evaluation of some novel triazole hybrids of curcumin mimics and their selective anticancer activity against breast and prostate cancer cell lines” (Bioorg Med Chem Lett, 2016).
Active and inactive are the calls of the source. The rule behind the calls is not given here.

Assays:
PC-3 [1] = assay: Induction of morphological changes in human PC3 cells assessed as cell detachment at >8.8 uM after 24 hrs by phase contrast microscopy; assay type: functional, cell-based
Method in brief: (§1)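 Cells were exposed to a range of concentrations for 24 h. Cell number and morphology, including detachment from the surface, were assessed by phase-contrast microscopy at 10X magnification.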

PC-3 [2] = assay: Cell cycle arrest in human PC3 cells assessed as accumulation at S phase at 8.8 uM after 24 hrs by propidium iodide staining based flow cytometry (reference value: 25.01%); assay type: functional
Method in brief: (§2)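 Cells treated 24 h with test compound, MCF-7 at various concentrations and PC-3 at various concentrations; cells harvested, stained with propidium iodide and acquired by flow cytometry for cell cycle phase distribution.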

PC-3 [3] = assay: Induction of morphological changes in human PC3 cells assessed as decrease in cell number at 2.4 to 8.8 uM after 24 hrs by phase contrast microscopy; assay type: functional, cell-based; method in brief: as §1
PC-3 [4] = assay: Cell cycle arrest in human PC3 cells assessed as accumulation at G0/G1 phase at 8.8 uM after 24 hrs by propidium iodide staining based flow cytometry (reference value: 72.73%); assay type: functional; method in brief: as §2
[5] = Half life in liver microsomes (unknown origin) at 8 ug/ml in presence of NADPH by UPLC analysis; assay type: ADME, Microsome
PC-3 [6] = assay: Cell cycle arrest in human PC3 cells assessed as accumulation at S phase at 4.8 uM after 24 hrs by propidium iodide staining based flow cytometry (reference value: 25.01%); assay type: functional; method in brief: as §2
PC-3 [7] = assay: Decrease in Bcl-2 expression in human PC3 cells at 4.8 to 8.8 uM after 24 hrs by Western blot analysis; assay type: functional, cell-based
Method in brief: (§3)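 MCF-7 or PC-3 cells treated with compound for 24 h, harvested; PCNA, Bax and Bcl-2 protein expression checked by Western blotting.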

PC-3 [8] = assay: Increase in Bax expression in human PC3 cells at 4.8 to 8.8 uM after 24 hrs by Western blot analysis; assay type: functional, cell-based; method in brief: as §3
[9] = Intrinsic clearance in liver microsomes (unknown origin) assessed per mg of protein at 8 ug/ml in presence of NADPH by UPLC analysis; assay type: ADME, Microsome
PC-3 [10] = assay: Induction of mitochondrial membrane depolarization in human PC3 cells at 4.8 uM after 24 hrs by JC-1 staining based flow cytometry (reference value: 4.51%); assay type: functional
PC-3 [11] = assay: Induction of apoptosis in human PC3 cells assessed as early apoptotic cells at 8.8 uM after 24 hrs by annexin V-FITC/propidium iodide staining based flow cytometry (reference value: 4.44%); assay type: functional
Method in brief: (§4)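 MCF-7 cells exposed to 3, 6 or 9 μM and PC-3 cells to 4.8 or 8.8 μM for 24 h, then harvested and dual-stained with Annexin V-FITC/PI and read by flow cytometry. Gates: live AnnexinV⁻/PI⁻, early apoptotic AnnexinV⁺/PI⁻, necrotic AnnexinV⁻/PI⁺.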

PC-3 [12] = assay: Induction of apoptosis in human PC3 cells assessed as necrotic cells at 4.8 uM after 24 hrs by annexin V-FITC/propidium iodide staining based flow cytometry (reference value: 2.52%); assay type: functional; method in brief: as §4
PC-3 [13] = assay: Induction of apoptosis in human PC3 cells assessed as necrotic cells at 8.8 uM after 24 hrs by annexin V-FITC/propidium iodide staining based flow cytometry (reference value: 2.52%); assay type: functional; method in brief: as §4
PC-3 [14] = assay: Inhibition of colony formation in human PC3 cells incubated for 24 hrs measured till day 7 by crystal violet staining based assay; assay type: functional, cell-based
Method in brief: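 Cells were treated with a range of concentrations for 24 h. The medium was then replaced with complete medium and cells were grown for 7 days. Colonies were stained with 0.1% crystal violet.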

[15] = Intrinsic hepatic clearance in liver microsomes (unknown origin) assessed per mg of protein at 5 ug/ml in presence of NADPH by UPLC analysis; assay type: ADME, Microsome; conditions: read-out: CLH (converted)
MCF7 [16] = assay: Induction of apoptosis in human MCF7 cells assessed as early apoptotic cells at 6 uM after 24 hrs by annexin V-FITC/propidium iodide staining based flow cytometry (reference value: 7.36%); assay type: functional
Method in brief: (§5)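 Apoptosis by Annexin V-FITC/PI dual staining: MCF-7 cells treated 24 h at 3, 6 and 9 µM, then harvested, stained and acquired by flow cytometry; early apoptotic = AnnexinV+/PI−, live = AnnexinV−/PI−, necrotic = AnnexinV−/PI+.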

[17] = Half life in liver microsomes (unknown origin) at 5 ug/ml in presence of NADPH by UPLC analysis; assay type: ADME, Microsome
MCF7 [18] = assay: Cell cycle arrest in human MCF7 cells assessed as accumulation at G2/M phase at 9 uM after 24 hrs by propidium iodide staining based flow cytometry (reference value: 20.30%); assay type: functional; method in brief: as §2
MCF7 [19] = assay: Induction of apoptosis in human MCF7 cells assessed as decrease in live cells after 24 hrs by annexin V-FITC/propidium iodide staining based flow cytometry; assay type: functional, cell-based; method in brief: as §5
MCF7 [20] = assay: Cell cycle arrest in human MCF7 cells assessed as decrease in cells at G0/G1 phase after 24 hrs by propidium iodide staining based flow cytometry; assay type: functional; method in brief: as §2
MCF7 [21] = assay: Cell cycle arrest in human MCF7 cells assessed as accumulation at G0/G1 phase at 6 uM after 24 hrs by propidium iodide staining based flow cytometry (reference value: 45.67%); assay type: functional; method in brief: as §2
MCF7 [22] = assay: Cell cycle arrest in human MCF7 cells assessed as increase in cells at S phase after 24 hrs by propidium iodide staining based flow cytometry; assay type: functional; method in brief: as §2
[23] = target: Serine/threonine-protein kinase AKT (Homo sapiens) (UniProt P31751+Q9Y243+P31749); assay: Inhibition of Akt phosphorylation at […] in human MCF7 cells at 9 uM after 24 hrs by Western blot analysis; assay type: cell-based
Serine/threonine-protein kinase AKT (Homo sapiens), sequence (P31749 whole entry, looked up): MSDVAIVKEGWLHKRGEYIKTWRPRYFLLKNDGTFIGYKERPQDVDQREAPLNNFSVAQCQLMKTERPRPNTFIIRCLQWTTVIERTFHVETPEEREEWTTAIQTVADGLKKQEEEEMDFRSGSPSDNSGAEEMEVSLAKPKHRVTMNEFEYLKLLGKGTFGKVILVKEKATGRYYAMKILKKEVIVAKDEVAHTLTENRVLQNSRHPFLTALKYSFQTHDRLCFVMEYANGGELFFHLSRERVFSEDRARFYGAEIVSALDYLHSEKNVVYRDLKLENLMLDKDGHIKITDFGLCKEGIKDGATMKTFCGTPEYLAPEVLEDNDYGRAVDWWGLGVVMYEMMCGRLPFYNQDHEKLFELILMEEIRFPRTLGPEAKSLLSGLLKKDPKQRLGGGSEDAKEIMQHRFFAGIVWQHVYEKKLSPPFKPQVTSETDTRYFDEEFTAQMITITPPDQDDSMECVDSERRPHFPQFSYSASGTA
Serine/threonine-protein kinase AKT (Homo sapiens), sequence (P31751 whole entry, looked up): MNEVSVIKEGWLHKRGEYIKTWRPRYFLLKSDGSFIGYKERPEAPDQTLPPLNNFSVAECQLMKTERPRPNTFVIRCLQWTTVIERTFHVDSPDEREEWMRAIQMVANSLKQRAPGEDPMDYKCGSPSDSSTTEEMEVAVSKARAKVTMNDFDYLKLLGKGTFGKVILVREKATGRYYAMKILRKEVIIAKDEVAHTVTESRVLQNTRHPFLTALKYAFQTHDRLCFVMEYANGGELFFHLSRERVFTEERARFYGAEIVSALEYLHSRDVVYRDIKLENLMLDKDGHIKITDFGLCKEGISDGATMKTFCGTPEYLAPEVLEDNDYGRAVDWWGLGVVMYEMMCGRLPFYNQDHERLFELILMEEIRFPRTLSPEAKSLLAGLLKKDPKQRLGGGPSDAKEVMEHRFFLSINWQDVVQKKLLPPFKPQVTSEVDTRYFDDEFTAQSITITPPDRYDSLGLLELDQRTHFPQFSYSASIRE
Serine/threonine-protein kinase AKT (Homo sapiens), sequence (Q9Y243 whole entry, looked up): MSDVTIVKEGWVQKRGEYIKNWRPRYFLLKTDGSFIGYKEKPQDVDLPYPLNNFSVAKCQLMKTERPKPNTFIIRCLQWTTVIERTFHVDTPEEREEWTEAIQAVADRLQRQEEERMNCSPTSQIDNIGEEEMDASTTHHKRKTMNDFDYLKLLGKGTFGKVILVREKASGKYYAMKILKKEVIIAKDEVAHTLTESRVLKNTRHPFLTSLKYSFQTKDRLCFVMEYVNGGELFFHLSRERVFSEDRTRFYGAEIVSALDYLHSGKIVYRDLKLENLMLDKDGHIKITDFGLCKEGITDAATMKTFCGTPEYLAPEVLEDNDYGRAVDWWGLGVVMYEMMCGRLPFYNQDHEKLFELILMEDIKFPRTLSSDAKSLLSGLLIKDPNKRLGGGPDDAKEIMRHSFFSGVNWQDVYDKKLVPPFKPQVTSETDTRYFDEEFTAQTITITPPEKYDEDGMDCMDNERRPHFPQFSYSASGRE
Method in brief: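 Protein expression was analysed by Western blotting of cells harvested after 24 h compound treatment.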

MCF7 [24] = assay: Decrease in Bcl-2 expression in human MCF7 cells at 3 to 9 uM after 24 hrs by Western blot analysis; assay type: functional, cell-based; method in brief: as §3
MCF7 [25] = assay: Cell cycle arrest in human MCF7 cells assessed as accumulation at G2/M phase at 6 uM after 24 hrs by propidium iodide staining based flow cytometry (reference value: 20.30%); assay type: functional; method in brief: as §2
MCF7 [26] = assay: Induction of apoptosis in human MCF7 cells assessed as late apoptotic cells at 3 uM after 24 hrs by annexin V-FITC/propidium iodide staining based flow cytometry (reference value: 5.25%); assay type: functional; method in brief: as §5
MCF7 [27] = assay: Induction of apoptosis in human MCF7 cells assessed as late apoptotic cells at 9 uM after 24 hrs by annexin V-FITC/propidium iodide staining based flow cytometry (reference value: 5.25%); assay type: functional; method in brief: as §5
MCF7 [28] = assay: Induction of apoptosis in human MCF7 cells assessed as increase in early apoptotic cells after 24 hrs by annexin V-FITC/propidium iodide staining based flow cytometry; assay type: functional, cell-based; method in brief: as §5
[29] = Intrinsic clearance in liver microsomes (unknown origin) assessed per mg of protein at 5 ug/ml in presence of NADPH by UPLC analysis; assay type: ADME, Microsome
MCF7 [30] = assay: Induction of apoptosis in human MCF7 cells assessed as viable cells at 3 uM after 24 hrs by annexin V-FITC/propidium iodide staining based flow cytometry (reference value: 82.63%); assay type: functional; conditions: MCF7, 24 h, read-out: Activity; method in brief: as §5
MCF7 [31] = assay: Induction of apoptosis in human MCF7 cells assessed as viable cells at 9 uM after 24 hrs by annexin V-FITC/propidium iodide staining based flow cytometry (reference value: 82.63%); assay type: functional; conditions: MCF7, 24 h, read-out: Activity; method in brief: as §4
MCF7 [32] = assay: Cell cycle arrest in human MCF7 cells assessed as accumulation at S phase at 3 uM after 24 hrs by propidium iodide staining based flow cytometry (reference value: 34.03%); assay type: functional; method in brief: as §2

Cc1ccc(/C=C2\CN(Cc3cn(Cc4ccccc4F)nn3)C/C(=C\c3ccc(C)cc3)C2=O)cc1
Activity (PC-3 [1]): Active | Activity (PC-3 [2]): 23.61% | Activity (PC-3 [3]): Active | Activity (PC-3 [4]): 67.5% | half-life at 8 ug/ml [5]: 15.9 min | Activity (PC-3 [6]): 21.02% | Activity (PC-3 [7]): Active | Activity (PC-3 [8]): Active | CLint [9]: 87 µL/min/mg | Activity (PC-3 [10]): 29.85% | Activity (PC-3 [11]): 17.54% | Activity (PC-3 [12]): 0.91% | Activity (PC-3 [13]): 0.75% | inhibition (PC-3 [14]): Dose-dependent effect

O=C1/C(=C/c2ccccc2F)CN(Cc2cn(Cc3ccc(F)cc3)nn2)C/C1=C\c1ccccc1F
CLint scaled at 5 ug/ml [15]: 317 L/h/kg | Activity (MCF7 [16]): 30.56% | half-life at 5 ug/ml [17]: 7.52 min | Activity (MCF7 [18]): 35.11% | Activity (MCF7 [19]): Dose-dependent effect | Activity (MCF7 [20]): Dose-dependent effect | Activity (MCF7 [21]): 11.97% | Activity (MCF7 [22]): Dose-dependent effect | inhibition [23]: 100% | Activity (MCF7 [24]): Active | Activity (MCF7 [25]): 43.6% | Activity (MCF7 [26]): 16.3% | Activity (MCF7 [27]): 19.59% | Activity (MCF7 [28]): Dose-dependent effect | CLint [29]: 176 µL/min/mg | viability at 3 µM (MCF7 [30]): 52.4% | viability at 9 µM (MCF7 [31]): 40.3% | Activity (MCF7 [32]): 36.03%
